Measured values reported in ChEMBL document CHEMBL1140196, “Synthesis and biological activities of some new fluorinated coumarins and 1-aza coumarins” (Eur J Med Chem, 2008).
Active and inactive are the calls of the source.

What was measured:
[1] = Acute toxicity in po dosed albino mouse after 24 hrs; format: organism-based; conditions: in vivo
In short: (§1)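 Groups of six albino mice (20–25 g), fasted overnight, dosed once orally or intraperitoneally at 100 to 1000 mg kg^-1 body weight. Observed for 24 h for mortality and signs of acute toxicity (altered motor activity, tremors, convulsion, sedation, lacrimation). LD50 cut-off set at the highest dose tested, 1000 mg kg^-1.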

Mus musculus = experiment: Analgesic activity in albino mouse assessed as inhibition of acetic acid-induced writhing at 10 mg/kg, po; format: functional
In short: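 Acetic acid writhing test: 0.6% acetic acid at 0.1 ml/10 g given intraperitoneally to albino mice of both sexes (18–22 g). Compounds given orally at 10 mg/kg as a suspension in 5% carboxymethyl cellulose. Indomethacin 10 mg/kg was the reference under the same conditions.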

Rattus norvegicus [2] = experiment: Antiinflammatory activity in Wistar rat assessed as inhibition of formalin-induced paw oedema volume at 100 mg/kg, po administered 30 mins before formalin challenge after 5 hrs relative to control; format: functional
In short: (§2)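 Oral dosing at 100 mg/kg as a 2% CMC suspension, 30 min before injecting 3.5% formalin into the paw. Groups of six Wistar rats of either sex. Paw volume read by mercury-displacement plethysmograph at 0 h (right after formalin) and at 1, 2, 3, 4 and 5 h. Percent inhibition versus plain 2% CMC controls; SEM reported.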

Rattus norvegicus [3] = experiment: Antiinflammatory activity in Wistar rat assessed as inhibition of formalin-induced paw oedema volume at 100 mg/kg, po administered 30 mins before formalin challenge after 4 hrs relative to control; format: functional; in short: as §2
Rattus norvegicus [4] = experiment: Antiinflammatory activity in Wistar rat assessed as inhibition of formalin-induced paw oedema volume at 100 mg/kg, po administered 30 mins before formalin challenge after 3 hrs relative to control; format: functional; in short: as §2
Rattus norvegicus [5] = experiment: Antiinflammatory activity in Wistar rat assessed as inhibition of formalin-induced paw oedema volume at 100 mg/kg, po administered 30 mins before formalin challenge after 2 hrs relative to control; format: functional; in short: as §2
Rattus norvegicus [6] = experiment: Gastrointestinal toxicity in Wistar rat assessed as ulcerogenic effect at 400 mg/kg, po administered twice at 2 hrs interval after 4 hrs; format: organism-based; parameters: dose 400 mg/kg, route oral; conditions: in vivo
In short: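 Male Wistar rats fasted 36 h, then given 400 mg/kg orally twice, 2 h apart. Animals killed 4 h later and the stomach examined for lesions; ulcer index recorded.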

[7] = Acute toxicity in ip dosed albino mouse after 24 hrs; format: organism-based; conditions: in vivo; in short: as §1
Rattus norvegicus [8] = experiment: Antiinflammatory activity in Wistar rat assessed as inhibition of formalin-induced paw oedema volume at 100 mg/kg, po administered 30 mins before formalin challenge after 1 hr relative to control; format: functional; in short: as §2
Bacillus [9] = experiment: Antibacterial activity against […] at 25 ug/mL after 48 hrs by cup-plate method; format: functional; conditions: for zone of inhibition at 25 µg/mL: read-out: IZ
Macrophomina phaseolina [10] = experiment: Antifungal activity against Rhizoctonia bataticola at 25 ug/mL after 48 hrs by cup-plate method; format: functional
Macrophomina phaseolina [11] = experiment: Antifungal activity against Rhizoctonia bataticola at 100 ug/mL after 48 hrs by cup-plate method; format: functional
Aspergillus niger [12] = experiment: Antifungal activity against Aspergillus niger at 100 ug/mL after 48 hrs by cup-plate method; format: functional
Macrophomina phaseolina [13] = experiment: Antifungal activity against Rhizoctonia bataticola at 50 ug/mL after 48 hrs by cup-plate method; format: functional; conditions: for zone of inhibition at 50 µg/mL: read-out: IZ
Aspergillus niger [14] = experiment: Antifungal activity against Aspergillus niger at 25 ug/mL after 48 hrs by cup-plate method; format: functional; conditions: for zone of inhibition at 25 µg/mL: read-out: IZ
Escherichia coli [15] = experiment: Antibacterial activity against Escherichia coli at 25 ug/mL after 48 hrs by cup-plate method; format: functional; conditions: for zone of inhibition at 25 µg/mL: read-out: IZ
Escherichia coli [16] = experiment: Antibacterial activity against Escherichia coli at 50 ug/mL after 48 hrs by cup-plate method; format: functional
Escherichia coli [17] = experiment: Antibacterial activity against Escherichia coli at 100 ug/mL after 48 hrs by cup-plate method; format: functional
Bacillus [18] = experiment: Antibacterial activity against […] at 50 ug/mL after 48 hrs by cup-plate method; format: functional
Aspergillus niger [19] = experiment: Antifungal activity against Aspergillus niger at 50 ug/mL after 48 hrs by cup-plate method; format: functional
Bacillus [20] = experiment: Antibacterial activity against […] at 100 ug/mL after 48 hrs by cup-plate method; format: functional

Structure (SMILES)	Activity (Bacillus [9])	Activity (Macrophomina phaseolina [10])	inhibition at 100 µg/mL (Macrophomina phaseolina [11])	inhibition at 100 µg/mL (Aspergillus niger [12])	inhibition at 50 µg/mL (Macrophomina phaseolina [13])	zone of inhibition at 50 µg/mL (Macrophomina phaseolina [13])	Activity (Aspergillus niger [14])	Activity (Escherichia coli [15])	inhibition at 50 µg/mL (Escherichia coli [16])	inhibition at 100 µg/mL (Escherichia coli [17])	inhibition at 50 µg/mL (Bacillus [18])	inhibition at 50 µg/mL (Aspergillus niger [19])	inhibition at 100 µg/mL (Bacillus [20])	inhibition at 25 µg/mL (Bacillus [9])	zone of inhibition at 25 µg/mL (Bacillus [9])	inhibition at 25 µg/mL (Escherichia coli [15])	zone of inhibition at 25 µg/mL (Escherichia coli [15])	other results
O=c1cc(CNc2ccc(F)cc2)c2ccc3ccccc3c2o1																		LD50 at 24 h [1]: > 1000 mg/kg; inhibition in vivo at 10 mg/kg (Mus musculus): 76.4%; inhibition in vivo at 100 mg/kg (Rattus norvegicus [2]): 81%; inhibition in vivo at 100 mg/kg (Rattus norvegicus [3]): 71%; inhibition in vivo at 100 mg/kg (Rattus norvegicus [4]): 53%; inhibition in vivo at 100 mg/kg (Rattus norvegicus [5]): 54%; UI (Rattus norvegicus [6]): 64.93; LD50 at 24 h [7]: > 700 mg/kg; inhibition in vivo at 100 mg/kg (Rattus norvegicus [8]): 81%
O=c1cc(CNc2ccc(F)cc2)c2c(ccc3ccccc32)o1																		LD50 at 24 h [1]: > 1000 mg/kg; inhibition in vivo at 10 mg/kg (Mus musculus): 10.5%; inhibition in vivo at 100 mg/kg (Rattus norvegicus [2]): 77%; inhibition in vivo at 100 mg/kg (Rattus norvegicus [3]): 60%; inhibition in vivo at 100 mg/kg (Rattus norvegicus [4]): 53%; inhibition in vivo at 100 mg/kg (Rattus norvegicus [5]): 35%; UI (Rattus norvegicus [6]): 64.93; LD50 at 24 h [7]: > 800 mg/kg; inhibition in vivo at 100 mg/kg (Rattus norvegicus [8]): 63%
O=c1cc(COc2ccc(F)cc2)c2ccccc2[nH]1																		LD50 at 24 h [1]: > 1000 mg/kg; inhibition in vivo at 10 mg/kg (Mus musculus): 15.8%; inhibition in vivo at 100 mg/kg (Rattus norvegicus [2]): 77%; inhibition in vivo at 100 mg/kg (Rattus norvegicus [3]): 63%; inhibition in vivo at 100 mg/kg (Rattus norvegicus [4]): 52%; inhibition in vivo at 100 mg/kg (Rattus norvegicus [5]): 23%; UI (Rattus norvegicus [6]): 60.71; LD50 at 24 h [7]: > 800 mg/kg; inhibition in vivo at 100 mg/kg (Rattus norvegicus [8]): 35%
O=c1cc(COc2ccc(Cl)cc2)c2cc(Cl)ccc2[nH]1	inactive	inactive	55%	53%	33%	84 mm	inactive	inactive	30%	50%	31%	25%	60%					
Cc1ccc2c(COc3ccc(F)cc3)cc(=O)oc2c1		inactive	53%	52%	30%	80 mm	inactive		37%	62%	37%	21%	64%	21%	50 mm	17%	44 mm	
O=c1cc(CNc2ccc(F)cc2)c2cc(Cl)ccc2o1			91%	90%	76%				64%	95%	83%	73%	99%	64%		51%	92 mm	inhibition at 25 µg/mL (Macrophomina phaseolina [10]): 68%; inhibition at 25 µg/mL (Aspergillus niger [14]): 64%
Cc1ccc2c(COc3ccc(Br)cc3)cc(=O)oc2c1		inactive	57%	52%	32%	84 mm	inactive		37%	66%	37%	22%	63%	20%	48 mm	20%	48 mm	
O=c1cc(COc2ccc(Cl)cc2)c2ccc(Cl)cc2[nH]1	inactive	inactive	51%	50%	35%	78 mm	inactive	inactive	27%	48%	25%	21%	56%					
Cc1cccc2c(COc3ccc(F)cc3)cc(=O)[nH]c12	inactive		58%	60%	36%	90 mm		inactive	33%	57%	31%	36%	62%					inhibition at 25 µg/mL (Macrophomina phaseolina [10]): 21%; inhibition at 25 µg/mL (Aspergillus niger [14]): 22%; zone of inhibition at 25 µg/mL (Aspergillus niger [14]): 52 mm
Cc1ccc2c(COc3ccc(Cl)cc3)cc(=O)oc2c1		inactive	54%	50%	27%	75 mm	inactive		35%	65%	33%	22%	62%	14%	40 mm	14%	40 mm	
Cc1ccc2c(CNc3ccc(Br)cc3)cc(=O)oc2c1		inactive	59%	55%	35%	90 mm	inactive		35%	64%	37%	23%	63%	21%	50 mm	13%	38 mm	
O=c1cc(COc2ccc(Br)cc2)c2cc(Cl)ccc2[nH]1	inactive	inactive	55%	62%	32%	82 mm		inactive	30%	50%	25%	36%	58%					inhibition at 25 µg/mL (Aspergillus niger [14]): 21%; zone of inhibition at 25 µg/mL (Aspergillus niger [14]): 50 mm
